Scp1 inh = Scp-1 (human) phosphatase inhibition | Recombinant Scp1, phosphopeptide, malachite green phosphate absorbance | inhibition, % at 20 µM | 340,000 compounds, 0.88% hits | AID 493091;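 active = inhibition above about 50% at 20 µM, limit read from the data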;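 also: plate controls were DMSO wells with enzyme for no effect and wells lacking enzyme for full effect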
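Incubation: 45 min enzyme reaction at room temperature / System: truncated SCP-1 phosphatase (76-261aa) / Reagent: Phospho 17-mer peptide substrate / Buffer or medium: Acidic Tris acetate buffer with magnesium and detergent / Signal: absorbance at 630 nm / Doses: one concentration, 20 µM, with 1.0% DMSO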
STEP block = blocks human striatal-enriched tyrosine phosphatase; inhibition, % at 20 µM; recombinant STEP, OMFP fluorogenic substrate, fluorescence; AID 588621; 360,000 compounds, 0.25% hits;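 active = inhibition at 20 µM, scaled per plate between control wells, above about 37%, limit read from the data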;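 also: 0% = DMSO with enzyme and substrate and 100% = substrate only without enzyme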
Target sequence (P54829 whole entry, looked up): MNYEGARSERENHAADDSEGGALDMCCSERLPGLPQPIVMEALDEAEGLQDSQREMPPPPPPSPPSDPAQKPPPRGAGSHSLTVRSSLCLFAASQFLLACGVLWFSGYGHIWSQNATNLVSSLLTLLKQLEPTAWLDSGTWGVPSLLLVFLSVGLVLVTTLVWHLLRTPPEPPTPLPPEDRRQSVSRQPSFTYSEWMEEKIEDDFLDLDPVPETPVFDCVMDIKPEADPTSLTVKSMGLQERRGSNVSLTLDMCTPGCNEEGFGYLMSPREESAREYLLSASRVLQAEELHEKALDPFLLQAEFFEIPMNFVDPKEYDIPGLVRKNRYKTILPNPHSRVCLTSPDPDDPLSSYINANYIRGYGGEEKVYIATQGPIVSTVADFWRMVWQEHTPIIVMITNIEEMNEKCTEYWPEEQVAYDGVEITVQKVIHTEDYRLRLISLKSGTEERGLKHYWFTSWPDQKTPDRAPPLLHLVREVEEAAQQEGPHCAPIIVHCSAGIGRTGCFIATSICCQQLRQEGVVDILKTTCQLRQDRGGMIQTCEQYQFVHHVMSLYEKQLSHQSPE
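Test system: STEP tyrosine phosphatase / Reagent: OMFP at 25 µM / Doses: 20 µM, 1% DMSO / Read-out: percent inhibition scaled to no-enzyme and uninhibited-enzyme controls, plate-pattern corrected / Detection: FITC-channel fluorescence of OMFP product / Medium: Bis-Tris buffer pH 6.0, 2.5 mM DTT, 0.005% Tween 20 / Schedule: 20 min at room temperature, dark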
DNMT1 inh = blocks human DNA methyltransferase DNMT1; 360,000 compounds, 0.83% hits; inhibition (reported as % activation of signal), % at 10 µM; DNMT1 molecular beacon, Hinp1I cleavage, fluorescence; P26358; in the data active = inhibition above about 50%
SUMO1 PPI mod = alters human SUMO1 binding to SIM partners; P63165; SUMO1 binding to a labelled peptide, TR-FRET, 1 h; inhibition, % at 20 µM; 360,000 compounds, 0.33% hits; AID 602429; in the data active = inhibition above about 37%
GRK2 inh = human GRK2 inhibition via aptamer displacement; inhibition of aptamer binding, % at 10 µM; bead flow cytometry, FAM-aptamer displacement from GRK2; 330,000 compounds, 0.59% hits;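 active = inhibition of aptamer binding above 40%, roughly 3 SD of noise, on plates passing a quality check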;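 also: median bead fluorescence of bound FAM aptamer so fluorescent compounds give negative values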
LMPTP inh = blocks human LMPTP phosphatase. P24666. recombinant LMPTP-A, OMFP fluorogenic substrate, fluorescence intensity. inhibition, % at 20 µM. AID 651560. 360,000 compounds, 0.22% hits;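 active = compounds that cut the enzyme signal by at least half of the control window in the single-dose screen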;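 also: plate controls were DMSO wells with enzyme plus substrate for no effect and substrate without enzyme for full effect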
Target sequence (P24666 whole entry, looked up): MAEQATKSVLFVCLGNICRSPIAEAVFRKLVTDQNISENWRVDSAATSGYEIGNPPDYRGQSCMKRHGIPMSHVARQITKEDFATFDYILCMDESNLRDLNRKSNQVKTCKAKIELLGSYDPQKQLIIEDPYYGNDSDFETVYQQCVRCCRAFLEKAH
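Test system: LMPTP-A phosphatase enzyme. Amount: LMPTP-A at 0.625 nM final in the reaction. Reagent: OMFP substrate, 400 µM final. Times: 50 min at room temperature. Signal: endpoint fluorescence intensity from OMFP dephosphorylation. Read-out basis: % inhibition. Benchmarks: no-enzyme and uninhibited controls.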
Scp1 confirm = confirmation of human Scp-1 phosphatase inhibitors. 2,500 compounds, 61% hits. shares compounds with Scp1 inh. inhibition, % at 20 µM. recombinant SCP-1 catalytic domain, phosphate release, malachite green absorbance;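 also: plate controls were DMSO with enzyme for no effect and buffer wells lacking enzyme for full effect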
Scp-1 MG ctr = colorimetric interference in Scp-1 counter-screen; shares compounds with Scp1 inh; Colorimetric interference counterscreen, malachite green absorbance 630 nm; apparent inhibition (interference), % at 20 µM; 2,500 tested, under 10 active; AID 540313;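 also: compounds added after enzyme reaction finished so only phosphate colour detection is probed; plate controls were DMSO wells with completed Scp-1 reaction for no effect and substrate wells lacking enzyme for full effect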
Scp-1 Tm shift = binds human Scp-1, shifting its melting temperature. shares compounds with Scp1 inh. Recombinant SCP1, Sypro Orange thermal shift Tm. thermal shift relative to vanadate control, % at 40 µM. 1,500 compounds, 25% hits;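 active = substances whose mean melting-temperature shift, as a percentage of the reference inhibitor's shift, reaches about 5.3%, limit read from the data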;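 also: 0% = Tm of DMSO wells and 100% = Tm with sodium orthovanadate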
DNMT1 interf DR = shows spectral interference in the DNMT1 beacon assay; shares compounds with DNMT1 inh; molecular beacon fluorescence, spectral interference counter-screen; IC50, µM; 200 tested, under 10 active; AID 602382; call rule not given here
DNMT1 inh conf = confirmation of human DNMT1 inhibitors | DNMT1 molecular beacon HinP1I cleavage, fluorescence | shares compounds with DNMT1 inh | inhibition, % at 10 µM | 2,300 compounds, 8% hits | AID 602385;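 active = average inhibition of at least 30% in the single-concentration confirmation test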
DNMT1 interf = shows spectral interference in the DNMT1 beacon assay. shares compounds with DNMT1 inh. DNMT1 molecular beacon spectral interference counterscreen, fluorescence 485/520. activation (fluorescence interference), % at 10 µM. 2,300 compounds, 1% hits. AID 602387;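 active = activation of at least 30% at 10 µM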;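 also: DNMT1 catalytic domain with a HinP1I cleavage step and a FAM/dabcyl DNA beacon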
An asterisk follows results filed as active; x = not tested or not shown. Shown are actives, neighbours in structure and some others; about 2.1% of the full set was active somewhere.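 The calls were made as follows, unless noted: active = inhibition of at least 30% at 20 µM; inactive = the rest.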

SMILES	Scp1 inh	STEP block	DNMT1 inh	SUMO1 PPI mod	GRK2 inh	LMPTP inh	Scp1 confirm	Scp-1 MG ctr	Scp-1 Tm shift	DNMT1 inh conf	DNMT1 interf	others
Cc1ccc(C(=O)O)cc1-c1ccc(C=C2C(=O)c3ccccc3C2=O)o1	79*	42*	73*	13	35	13	47*	-23	12*	7	0
CCN(CC)S(=O)(=O)c1ccc(/C=C/C(=O)OCC(=O)NCc2ccco2)cc1	71*	7	64*	-17	8	10	79*	2	4	4	6
CC[N+](CC)(CC)CCCCOc1ccc2c(c1)C(=O)c1cc(OCCCC[N+](CC)(CC)CC)ccc1-2	99*	1	50*	-47	0	7	10	2	x	13	-2
O=c1c(Cl)c(N/N=C/c2ccc(Br)cc2)cnn1-c1ccccc1	59*	2	90*	-2	2	52*	61*	-20	-12	3	-1
Cc1ccc(C(=O)O)cc1-c1ccc(/C=C2/NC(=O)N(c3ccccc3)C2=O)o1	63*	5	92*	25	19	4	68*	-12	13*	34*	-2	DNMT1 interf DR=>99
O=C(N/N=C\C=C\c1ccco1)c1cc(-c2ccc3ccccc3c2)n[nH]1	70*	4	68*	16	0	15	42*	-14	13*	5	30
O=C(OCc1cc(=O)n2c(n1)sc1ccccc12)c1ccc(O)cc1O	78*	3	70*	4	1	13	60*	-12	0	6	-7
CN(C)c1ccc(/C=C2\CCC/C(=C\c3ccccc3)C2=O)cc1	-5	-21	11	-21	1	4	x	x	x	x	x
Cc1ccoc1C(=O)NCc1occc1C(=O)O	50*	14	57*	9	30	-1	34*	-18	-4	-1	0
O=C(CSc1nnc(CNC(=O)c2c(F)cccc2F)o1)NCc1ccco1	68*	2	10	6	18	2	33*	3	-22	x	x
O=C1NC(=S)S/C1=C1\Sc2ccccc2N1CCCS(=O)(=O)O	-2	6	9	5	1	-1	x	x	x	x	x
O=C(Nc1ccc(F)cc1)c1ccc(NC(=O)C2CCCO2)cc1 (stereo not given)	0	1	2	4	0	-1	x	x	x	x	x
C[C@@H]1CN([C@H](C)CO)C(=O)CCCn2nncc2CO[C@H]1CN(C)S(=O)(=O)c1cccc(F)c1	x	0	4	3	x	-3	x	x	x	x	x
CCNC(=O)C1(C)CCCN1Cc1c(F)cccc1F (stereo not given)	x	-6	3	1	x	0	x	x	x	x	x
CC1=NNC(=O)C1CCC(=O)N/N=C/c1ccco1 (stereo not given)	-4	-4	-3	-4	2	-2	46*	-14	-21	x	x
CCCc1nc2sc3ccccc3c(=O)c2c(=O)n1Cc1ccc(OC)cc1	-3	5	-1	11	3	3	x	x	x	x	x
O=C(O)c1cc(-c2ccco2)nn1-c1cccc(Cl)c1	66*	16	105*	44*	6	8	58*	-15	8.4*	7	-2
O=c1[nH][nH]c2c1[C@H](CCc1cccc(Cl)c1)O[C@H](CCc1ccccc1)C2	x	x	x	1	x	2	x	x	x	x	x
CCCCC(=O)Nc1nc2c(OC)cc([N+](=O)[O-])cc2s1	-1	-2	0	-5	0	-1	x	x	x	x	x
CN(C(=O)CCOc1ccccc1)c1c(N)n(Cc2ccccc2)c(=O)[nH]c1=O	-3	0	-3	-1	0	-1	x	x	x	x	x
COc1ccc(-c2nnc(NC(=O)c3cccs3)s2)c(OC)c1	96*	14	80*	13	3	45	67*	-16	-18	2	-4
C=CCNc1nc(C(=O)OCC(=O)c2cccc(Br)c2)cs1	57*	4	59*	2	1	9	60*	-18	11*	22	-2
O=C(N/N=C/c1cccn1-c1cccc(C(=O)O)c1)Nc1ccccc1	64*	-1	85*	4	24	1	50*	-14	7.0*	2	14
O=C(c1cnn(C(=O)COc2ccc(Cl)cc2)c1)c1ccccc1O	21	9	7	5	1	-1	x	x	x	x	x
COc1cccc(Nc2nc(C(N)c3ccccc3)cs2)n1 (stereo not given)	x	3	5	2	x	0	x	x	x	x	x
SMILES	Scp1 inh	STEP block	DNMT1 inh	SUMO1 PPI mod	GRK2 inh	LMPTP inh	Scp1 confirm	Scp-1 MG ctr	Scp-1 Tm shift	DNMT1 inh conf	DNMT1 interf	others
O=C(CCN1C(=O)C2CCCCC2C1=O)Nc1nc2ccc(F)cc2s1 (stereo not given)	-2	-2	3	5	2	-1	-10	-14	x	x	x
COCCCn1cc(CN2CC(N3CCN(Cc4ccccc4F)CC3)CS2(=O)=O)nn1 (stereo not given)	x	x	x	1	x	0	x	x	x	x	x
CC1=NN(c2ccc(Cl)c(C(=O)O)c2)C(=O)C1	75*	9	68*	41*	5	8	53*	-8	9.5*	8	1
COC(=O)C1=CN(c2cccc(OCc3ccccc3)c2)C(N)=C(C#N)C1c1ccc(-c2ccccc2)cc1 (stereo not given)	x	x	x	-2	x	2	x	x	x	x	x
O=C(NCc1cccc(CNC(=O)C(=O)NCc2ccco2)c1)C(=O)NCc1ccco1	91*	10	91*	3	33	56*	65*	-8	-12	19	4
O=C(Nc1ccc(-c2nc3ccccc3s2)c(O)c1)C1=COCCO1	98*	22	70*	2	26	53*	71*	-7	9.9*	5	5

Screening data as filed in PubChem.
